Data set [1] in a line: Retention time of the compound by HPLC method. The format is physicochemical.
Data set [2] is described as follows: Drug distribution in thyroid gland of C57BL/6J mouse bearing mouse B16F0 cells at 18 to 20 MBq, iv after 72 hrs by SPECT imaging study. The conditions noted are these: in vivo. The data set is classed as ADME, organism-based. The essentials:
(§1)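 Female C57BL/6J mice (5–6 weeks) were inoculated s.c. on the left flank with 3 × 10^5 B16F0 cells in PBS and used after 11 days, with tumors 2–12 mm. Each received 18–20 MBq in 100 μL by lateral tail vein (n = 3 per tracer). Planar SPECT was done under isoflurane at 10–60 min, 3, 6, 24, 48 and 72 h. ROI pixel values were decay-corrected.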

Data set [3] has as its system Brain. The data set is described as follows: Drug distribution in brain of C57BL/6J mouse bearing mouse B16F0 cells at 18 to 20 MBq, iv measured over 72 hrs by SPECT imaging study. The format is ADME, organism-based. The conditions noted are these: in vivo. The essentials:
(§2)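 Female C57BL/6J mice bearing s.c. B16F0 tumors (11 days growth) received 18−20 MBq in 100 μL via lateral tail vein (n = 3). Isoflurane anesthesia (5% induction, 2−2.5% maintenance) on a 37 °C heating pad. Planar γ-camera imaging at 10−60 min (5 min frames), 3 and 6 h, 24, 48 and 72 h. Radioactivity localization assessed visually.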

Data set [4] in a line: Drug distribution in eyes of C57BL/6J mouse bearing mouse B16F0 cells at 18 to 20 MBq, iv measured over 72 hrs by SPECT imaging study. The data set is classed as ADME, organism-based, Eye. The conditions noted are these: in vivo. The essentials: as §1
A short description of data set [5]: Drug distribution in thyroid gland of C57BL/6J mouse bearing mouse B16F0 cells at 18 to 20 MBq, iv after 24 hrs by SPECT imaging study. The format is ADME, organism-based. The conditions noted are these: in vivo. The essentials: as §1
Data set [6] in a line: Drug distribution in thyroid gland of C57BL/6J mouse bearing mouse B16F0 cells at 18 to 20 MBq, iv after 3 hrs by SPECT imaging study. The data set is classed as ADME, organism-based. The conditions noted are these: in vivo. The essentials: as §1
Data set [7] has as its system Brain. The data set can be described thus: Drug distribution in brain of C57BL/6J mouse bearing mouse B16F0 cells at 18 to 20 MBq, iv within 1 hr by SPECT imaging study. The format is ADME, organism-based. The conditions noted are these: in vivo. The essentials: as §2

Molecules are shown by their SMILES.

`O=C1c2ccccc2CN1CC(=O)N1C[C@@H]2C[C@H]1CN2Cc1ccc([123I])cc1` came in with a Retention_time in data set [1] of 15.9 min. Also, the Drug uptake entry in data set [2] is “Active”; with Brain [3] it was “Not Active”; in data set [4] it was “Active”.
`O=C(CN1Cc2ccccc2C1=O)N1CCCN(Cc2ccc([123I])cc2)CC1` gave a Retention_time in data set [1] of 14.5 min. The Drug uptake entry in data set [2] is “Active”; in the data set on Brain [3] it was “Not Active”; in data set [4], “Active”.
As for `O=C(CN1Cc2ccccc2C1=O)N1CCN(Cc2ccc([123I])cc2)CC1`, the Retention_time in data set [1] is reported as 17.3 min. In addition, the Drug uptake entry was “Not Active” in the data set with Brain [3] and “Active” in data set [4].
In turn, `O=C(c1cccnc1)N1CCN(Cc2ccc([123I])cc2)CC1` returned a Retention_time in data set [1] of 16 min. Moreover, the Drug uptake entry in data set [5] is recorded as “Active”; with Brain [3], “Not Active”; in data set [4] it was “Active”.
`CCN(CC)CCNC(=O)c1cnc2cc([123I])ccc2n1` came in with a Retention_time in data set [1] of 15.7 min. Also, the Drug uptake result (in data set [6]; in the data set on Brain [7]; in the data set on Brain [3]; in data set [4]) was “Active” in each case.
